Experimental data collected from several papers.
Target: Serine/threonine-protein kinase pim-1 (PIM1, Homo sapiens, UniProt P11309)

With CN(C)C1CCN(CC#Cc2nn(C3CCCC3)c3nc(NCc4ccccc4)ncc23)C1 (stereo not drawn) the inhibition was 2% (enzyme activity, inhibitor, FRET; 1 µM).
The inhibition of CNc1cccc2cc(C(=O)Nc3ccc(C(=O)O)cc3)c(=O)[nH]c12 is reported as 2.6% (enzyme activity, inhibitor; 10 µM).
COc1cc(Nc2cnc(C#N)c(O[C@H](C)CN(C)C)n2)ncc1-c1cnn(C)c1 has a remaining activity of 22% (enzyme activity, inhibitor, radiometric; 10 µM).
Cc1sc(C(=O)NC2COC2)cc1-n1cc(NC(=O)Nc2c(F)cccc2Cl)cn1 has a remaining activity of 95.1% (enzyme activity, inhibitor; 10 µM).
With O=C(CSc1nc2nccnc2c(=O)n1CCc1ccccc1)Nc1nccs1 the inhibition was 5% (enzyme activity, inhibitor; 10 µM).
The remaining binding of Nc1c(C(=O)NCc2ccc(C(=O)NCCCC3CCCCC3)cc2)cnn1-c1ccccc1 is reported as 93% (cell-free assay, competition with immobilised ligand; 0.1 µM).
For CCN(CC)c1ccc(C2=NNC(=O)CC2C)cc1[N+](=O)[O-] (stereo not drawn), the remaining activity was 82% (enzyme activity, inhibitor; 10 µM).
The remaining activity of Nc1nc(Nc2ccccc2)sc1C(=O)c1c(F)cccc1F is reported as 79% (enzyme activity, inhibitor; 10 µM).
For CCOc1cc(-c2nncn2C)ccc1Nc1ncc2cc(C)nc(NCC(C)(C)C)c2n1, the inhibition was under 15% (enzyme activity, inhibitor, FRET; 1 µM).
The ΔTm of Cn1c2c(c3ccc(Cl)c(Cl)c31)C(C#N)C1(CCNCC1)NC2=O (racemic) is reported as over 8 °C (thermal stability, DSF; 10 µM).
Nc1nc(NC2CCCCC2)sc1C(=O)c1ccccc1 gave a remaining activity of 94% (enzyme activity, inhibitor; 10 µM).
The remaining binding of O=C(NCCCC1CCCCC1)c1ccc(CNC(=O)c2cnn(-c3ccccc3)c2C(F)(F)F)cc1 is reported as 100% (cell-free assay, competition with immobilised ligand; 0.1 µM).
CCN(CC)CCNC(=O)c1c(C)[nH]c(/C=C2\C(=O)Nc3ccc(F)cc32)c1C gave a remaining signal of 94.4% (cell-free assay; 0.5 µM).
With O=C(Nc1cccnn1)N1CC(C/C=C/c2cncc(Oc3ccc(C(F)(F)F)cn3)n2)C1 the remaining binding was 91% (cell-free assay, competition with immobilised ligand; 1 µM).
Nc1ncnc2c1ncn2[C@@H]1O[C@H](COP(=O)(O)OP(=O)(O)OP(=O)(O)O)[C@@H](O)[C@H]1O has a Km of 48 µM (enzyme activity, substrate, radiometric).
CC(C)(C)c1nc(-c2cccc(NS(=O)(=O)c3c(F)cccc3F)c2F)c(-c2ccnc(N)n2)s1 gave a remaining activity of 109% (enzyme activity, inhibitor, radiometric; 1 µM).
FC(F)(F)Oc1cccc(-c2cnc3ccc(-c4ccncc4)nn23)c1 gave an activity vs control of 59% (enzyme activity, inhibitor, radiometric; 1 µM).
CCN1/C(=C/C(C)=O)Sc2ccc(OC)cc21 gave a remaining signal of 17.9% (cell-free assay; 0.5 µM).
The remaining activity of O=C(Nc1cnn(-c2csc(C(=O)NC3COC3)c2)c1)Nc1c(F)cccc1Cl is reported as 73.3% (enzyme activity, inhibitor; 5 µM).
With COCCOc1nc(-c2ccc(Cl)nc2)nc2c1CN(C(=O)c1ncn3ccccc13)CC2 the remaining binding was 100% (cell-free assay, competition with immobilised ligand; 0.1 µM).
The inhibition of Cc1ncc([N+](=O)[O-])n1C(=NO)c1ccccc1C(F)(F)F is reported as 8.92% (enzyme activity, inhibitor; 10 µM).
O=C1NC(=O)c2cc(Nc3ccc(F)cc3)c(Nc3ccc(F)cc3)cc21 has a remaining signal of 81.8% (cell-free assay; 0.5 µM).
CNC(=O)c1cc(Oc2ccc(NC(=O)Nc3ccc(Cl)c(C(F)(F)F)c3)cc2)ccn1 has an inhibition of 5% (enzyme activity, inhibitor; 10 µM).
CSc1cccnc1N1CCN(Cc2nc3ccccc3[nH]2)CC1 has a remaining binding of 100% (cell-free assay, competition with immobilised ligand; 1 µM).
The remaining activity of FC(F)c1nc2ccccc2n1-c1nc(N2CCOCC2)nc(N2CCOCC2)n1 is reported as 97% (enzyme activity, inhibitor; 10 µM).
C[C@H](NC(=O)c1cnc2n1[C@](C)(Cc1ccc(C#N)cc1)C(=O)N2c1cc(Cl)c(F)c(Cl)c1)C(=O)NC1(c2ccccn2)CC1 has a remaining binding of 100% (cell-free assay, competition with immobilised ligand; 1 µM).
With Cc1ccc(Nc2nccc(N(C)c3ccc4c(C)n(C)nc4c3)n2)cc1S(N)(=O)=O the inhibition was -1% (enzyme activity, inhibitor; 0.3 µM).
With COc1cc2ncnc(Nc3ccc(F)c(Cl)c3)c2cc1OCCCN1CCOCC1 the remaining signal was 86.4% (cell-free assay; 0.5 µM).
With O=C(N1CCS(=O)(=O)CC1)N1C[C@H](c2ccc(OC(F)(F)F)cc2)C[C@H](c2nc(C3CC3)no2)C1 the remaining binding was 100% (cell-free assay, competition with immobilised ligand; 1 µM).
CC/C(=N\NC(=O)NCc1cccc(O)c1)c1ccc(O)c(C)c1O gave an inhibition of 2.4% (enzyme activity, inhibitor; 0.1 µM).
O=S(=O)(Nc1cc(Sc2ncn[nH]2)c(O)c2ccccc12)c1ccc(-c2ccccc2)cc1 gave a remaining activity of at least 75% (enzyme activity, inhibitor; 1 µM).
The remaining binding of Cn1cc(Cl)c2c(Oc3c(F)cc(Nc4cc(Cl)nc(N)n4)cc3F)ccnc21 is reported as 100% (cell-free assay, competition with immobilised ligand; 0.1 µM).
The inhibition of COc1cc2ncnc(Nc3ccc(Oc4ccccc4)c(C)c3C)c2cc1OC is reported as 5% (enzyme activity, inhibitor; 1 µM).
